Results: ChEMBL document CHEMBL1147169, “From pyrroles to 1-oxo-2,3,4,9-tetrahydro-1H-beta-carbolines: a new class of orally bioavailable mGluR1 antagonists” (Bioorg Med Chem Lett, 2007)

Columns and labels:
[1] = Plasma clearance in rat; assay type: ADME, organism-based
[2] = Cmax in rat; assay type: ADME, organism-based; conditions: in vivo
Procedure, shortened: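 Maximum plasma concentration (ng/ml) measured after oral administration in rat.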

[3] = Oral bioavailability in rat; assay type: ADME, organism-based; conditions: in vivo
[4] = target: Metabotropic glutamate receptor 1 (Rattus norvegicus, UniProt P23385); experiment: Antagonist activity at rat mGluR1a expressed in CHO cells assessed as inhibition of intracellular calcium ion mobilization by FLIPR assay; assay type: functional, cell-based
[5] = Oral bioavailability in rat at 1 mg/kg, po; assay type: ADME, organism-based; conditions: in vivo
[6] = Oral bioavailability in rat at 5 mg/kg, po; assay type: ADME, organism-based; conditions: in vivo
Rattus norvegicus = experiment: Ratio of drug level in rat from brain to plasma at 3 mg/kg, iv after 1 hr; conditions: in vivo
Mus musculus [7] = experiment: Reduction of inflammatory pain in late phase of formalin-induced mouse at 10 mg/kg, po; assay type: ADME, organism-based; set-up: dose 10 mg/kg, route oral; conditions: in vivo
Procedure, shortened: (§1)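 Mice given compound po at 10 or 30 mg/kg, 30 min before 20 µl 1% formalin into left hind paw; nociceptive behaviour time (s) scored in early phase (0–5 min) and late phase (20–60 min); n = 8-19; significance p < 0.05 / p < 0.01 versus vehicle.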

Mus musculus [8] = experiment: Reduction of inflammatory pain in late phase of formalin-induced mouse at 30 mg/kg, po; assay type: ADME, organism-based; set-up: dose 30 mg/kg, route oral; conditions: in vivo; procedure, shortened: as §1
Mus musculus [9] = experiment: Reduction of inflammatory pain in early phase of formalin-induced mouse at 30 mg/kg, po; assay type: ADME, organism-based; set-up: dose 30 mg/kg, route oral; conditions: in vivo; procedure, shortened: as §1

Sequence of Metabotropic glutamate receptor 1 (P23385 whole entry): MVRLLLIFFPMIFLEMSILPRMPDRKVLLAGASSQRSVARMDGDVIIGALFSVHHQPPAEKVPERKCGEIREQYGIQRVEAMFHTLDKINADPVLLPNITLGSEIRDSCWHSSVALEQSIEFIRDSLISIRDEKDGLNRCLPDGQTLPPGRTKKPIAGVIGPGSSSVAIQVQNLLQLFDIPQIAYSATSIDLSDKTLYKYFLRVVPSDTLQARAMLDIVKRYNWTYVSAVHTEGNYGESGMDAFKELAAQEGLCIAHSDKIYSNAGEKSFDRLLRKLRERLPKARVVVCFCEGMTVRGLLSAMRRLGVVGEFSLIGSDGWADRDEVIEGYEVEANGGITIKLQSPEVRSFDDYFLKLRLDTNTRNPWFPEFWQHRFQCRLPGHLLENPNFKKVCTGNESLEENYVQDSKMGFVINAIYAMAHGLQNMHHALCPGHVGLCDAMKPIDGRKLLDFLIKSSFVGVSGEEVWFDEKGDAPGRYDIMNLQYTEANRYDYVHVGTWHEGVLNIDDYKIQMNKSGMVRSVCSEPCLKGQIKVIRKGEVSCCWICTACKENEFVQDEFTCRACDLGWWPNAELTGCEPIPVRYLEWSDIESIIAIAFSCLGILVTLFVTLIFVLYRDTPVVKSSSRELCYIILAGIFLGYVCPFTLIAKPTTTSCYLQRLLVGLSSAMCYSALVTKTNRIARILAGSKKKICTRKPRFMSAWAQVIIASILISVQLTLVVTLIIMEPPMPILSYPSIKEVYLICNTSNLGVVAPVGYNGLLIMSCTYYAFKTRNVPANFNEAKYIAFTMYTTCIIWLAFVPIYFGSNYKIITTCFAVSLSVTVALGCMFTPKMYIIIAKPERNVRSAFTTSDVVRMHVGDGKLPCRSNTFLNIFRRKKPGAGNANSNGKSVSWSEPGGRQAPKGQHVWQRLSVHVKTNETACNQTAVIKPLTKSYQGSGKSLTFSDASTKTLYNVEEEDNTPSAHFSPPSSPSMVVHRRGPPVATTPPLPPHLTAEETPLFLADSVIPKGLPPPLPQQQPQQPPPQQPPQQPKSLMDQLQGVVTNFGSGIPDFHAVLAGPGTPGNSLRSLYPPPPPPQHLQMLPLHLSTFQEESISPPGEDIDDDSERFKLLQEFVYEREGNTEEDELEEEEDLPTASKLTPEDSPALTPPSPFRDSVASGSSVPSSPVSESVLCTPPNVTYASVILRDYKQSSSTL

Row | SMILES | IC50 [4] [nM] | also measured
1 | O=C(NC12CC3CC(CC(C3)C1)C2)c1ccc2[nH]c3c(c2c1)CCNC3=O | 71 | clearance [1]: 54 mL/min/kg; Cmax [2]: 37 ng/mL; bioavailability [3]: 12%
2 | O=C(NC1C2CC3CC(C2)CC1C3)c1ccc2[nH]c3c(c2c1)CCNC3=O (centres undefined) | 93 | 
3 | O=C1NCc2c1[nH]c1ccc(OCc3ccccc3)cc21 | 683 | 
4 | O=C1NN=CC2c3cc(OCc4ccccc4)ccc3NC12 (centres undefined) | 1020 | 
5 | CCCOC(=O)c1[nH]c(C)c(C(=O)O[C@@H](C)C(C)(C)C)c1C | 16 | 
6 | O=C1NCCc2c1[nH]c1cccc(OCc3ccccc3)c21 | 3980 | 
7 | c1ccc(COc2ccc3[nH]c4c(c3c2)CCNC4)cc1 | > 10000 | 
8 | c1ccc(COc2ccc3c(c2)C2CCNCC2N3)cc1 (centres undefined) | > 10000 | 
9 | O=C1CCCc2c1[nH]c1ccc(OCc3ccccc3)cc21 | > 10000 | 
10 | CC(NC(=O)c1ccc2[nH]c3c(c2c1)CCNC3=O)C(C)(C)C (centres undefined) | > 10000 | 
11 | CC(N(C)C(=O)c1ccc2[nH]c3c(c2c1)CCNC3=O)C(C)(C)C (centres undefined) | 120 | 
12 | O=C(NC1CC2CCC1C2)c1ccc2[nH]c3c(c2c1)CCNC3=O (centres undefined) | 226 | 
13 | O=C1NCCc2c1[nH]c1ccc(OCc3ccccc3)cc21 | 104 | Cmax [2]: 145 ng/mL; bioavailability [5]: 0%; bioavailability [6]: 9%
14 | O=C(NCC12CC3CC(CC(C3)C1)C2)c1ccc2[nH]c3c(c2c1)CCNC3=O | 312 | 
15 | O=C(Nc1ccc2[nH]c3c(c2c1)CCNC3=O)NC12CC3CC(CC(C3)C1)C2 | 4660 | 
16 | O=C1NCCc2c1[nH]c1ccc(OCC3CCCCC3)cc21 | 5560 | 
17 | O=C(Nc1ccccc1)c1ccc2[nH]c3c(c2c1)CCNC3=O | 1040 | 
18 | O=C1NCCc2c1[nH]c1ccc(NC(=O)C34CC5CC(CC(C5)C3)C4)cc21 | 71 | clearance [1]: 52 mL/min/kg
19 | O=C1NCCc2c1[nH]c1ccc(Oc3ccccc3)cc21 | 4070 | 
20 | O=C1NCCC2c3cc(OCc4ccccc4)ccc3NC12 (centres undefined) | 1670 | 
21 | Cc1cc2[nH]c3c(c2cc1OCc1ccccc1)CCNC3=O | 167 | Ratio (Rattus norvegicus): 6.1; Activity (Mus musculus [7]): Active; Cmax [2]: 264 ng/mL; bioavailability [3]: 36%; Activity (Mus musculus [8]): Active; Activity (Mus musculus [9]): Active
22 | O=C1NCCc2c1[nH]c1cc(OCc3ccccc3)ccc21 | 2850 | 
23 | O=C1NCCc2c1[nH]c1ccc(O)cc21 | > 10000 | 
24 | CC(Oc1ccc2[nH]c3c(c2c1)CCNC3=O)C(C)(C)C (centres undefined) | 239 | 
25 | CC(Oc1ccc2[nH]c3c(c2c1)CCNC3=O)c1ccccc1 (centres undefined) | 380 | 
26 | COc1ccc2[nH]c3c(c2c1)CCNC3=O | > 10000 | 
